# In PMC10339703 (Clinical and Translational Science, 2023):
# Like-named read-outs stand apart in the source and are kept apart here.
# Columns and labels:
# [1] = type: in vivo, human; conditions: for CL/F / Fe0‐12h (fraction excreted in urine) / Accumulation ratio (based on AUCτ): geometric mean (geometric CV%); for Tmax: human, plasma, oral, range
# [2] = tested on: Pro‐C3; assay: Serum PD biomarker Pro-C3; type: in vivo, human; conditions: MAD; statistically significant after a single dose but not after multiple doses
# Outline: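 Oral tablets b.i.d. for 14 days (morning only day 14), 25–200 mg, in healthy adults randomized 6:2 versus placebo. Morning doses followed ≥10 h fasting; other doses came ≥1 h after a meal. Serum drawn predose and 2, 4, 6, 12 h after day 1 morning dose, day 2/7 predose, and predose to 72 h after day 14 dose. Pro-C3 measured by validated ELISA; AUEC0‑12h computed.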
# [3] = MAD day 1, single 100 mg tablet
# [4] = MAD day 1, single 200 mg tablet
# [5] = MAD day 14, 50 mg tablet b.i.d.
# [6] = MAD day 14, 100 mg tablet b.i.d.
# [7] = MAD day 14, 200 mg tablet b.i.d.
compound,measurement,setting,value
O[C@H]1CCCN[C@@H]1CCCn1cnc2c(Cl)c(Cl)ccc21 [Bersiporocin],"dose adjusted plasma exposure, CYP2D6 poor metabolizer compared to the median value in other phenotypes",[1]; MAD,six‐ to nine‐fold higher
same,CL/F,"[1]; MAD day 1, single 25 mg tablet",175.57 (70.55) L/h
same,Fe0‐12h (fraction excreted in urine),"[1]; MAD day 1, single 25 mg tablet",6.23 (44.75) %
same,CL/F,"[1]; MAD day 1, single 50 mg tablet",292.89 (26.44) L/h
same,Fe0‐12h (fraction excreted in urine),"[1]; MAD day 1, single 50 mg tablet",6.09 (95.30) %
same,CL/F,[1]; [3],261.98 (49.54) L/h
same,Fe0‐12h (fraction excreted in urine),[1]; [3],8.20 (27.21) %
same,CL/F,[1]; [4],266.78 (18.62) L/h
same,Fe0‐12h (fraction excreted in urine),[1]; [4],8.44 (50.39) %
same,Accumulation ratio (based on AUCτ),"[1]; MAD day 14, 25 mg tablet b.i.d.",1.94 (26.34)
same,Accumulation ratio (based on AUCτ),[1]; [5],2.33 (31.42)
same,Fe0‐12h (fraction excreted in urine),[1]; [5],6.09 (95.30) %
same,Accumulation ratio (based on AUCτ),[1]; [6],1.88 (35.07)
same,Fe0‐12h (fraction excreted in urine),[1]; [6],8.20 (27.21) %
same,Accumulation ratio (based on AUCτ),[1]; [7],3.75 (36.01)
same,Fe0‐12h (fraction excreted in urine),[1]; [7],8.44 (50.39) %
same,increase of AUC,"[1]; MAD, 100 to 200 mg dose group",more than four‐folds
same,dose dependence of plasma concentration,"[1]; MAD, enteric coated tablet, after single and multiple doses",dose‐proportional manner
same,time to steady‐state of plasma concentration,"[1]; MAD, enteric coated tablet, first Helmert contrast with p > 0.05",2 days
same,Tmax,"[1]; median T max after a single dose, MAD, single dose",2.5 to 6 h
same,Tmax,"[1]; median T max,ss, MAD, multiple doses",2 to 6 h
same,mean AUEC0‐12h for serum Pro‐C3 compared to the placebo‐treated group,[2],lower
